According to ChEMBL document CHEMBL4052694, “Discovery of novel 5-oxa-2,6-diazaspiro[3.4]oct-6-ene derivatives as potent, selective, and orally available somatostatin receptor subtype 5 (SSTR5) antagonists for treatment of type 2 diabetes mellitus” (Bioorg Med Chem, 2017):
Values after ≈ are worked out from the molar mass of the structure shown. Active and inactive are the calls of the source. The rule behind the calls is not given here.

Tests used:
[1] = target: T1, Somatostatin receptor type 5 (Mus musculus, UniProt O08858); test: Antagonist activity at mouse SSTR5 expressed in CHO cells assessed as inhibition of SST14-induced forskolin-stimulated intracellular cAMP level incubated for 15 mins followed by forskolin stimulation for 30 mins by HTRF assay; assay type: functional, cell-based
T1 sequence (O08858 whole entry): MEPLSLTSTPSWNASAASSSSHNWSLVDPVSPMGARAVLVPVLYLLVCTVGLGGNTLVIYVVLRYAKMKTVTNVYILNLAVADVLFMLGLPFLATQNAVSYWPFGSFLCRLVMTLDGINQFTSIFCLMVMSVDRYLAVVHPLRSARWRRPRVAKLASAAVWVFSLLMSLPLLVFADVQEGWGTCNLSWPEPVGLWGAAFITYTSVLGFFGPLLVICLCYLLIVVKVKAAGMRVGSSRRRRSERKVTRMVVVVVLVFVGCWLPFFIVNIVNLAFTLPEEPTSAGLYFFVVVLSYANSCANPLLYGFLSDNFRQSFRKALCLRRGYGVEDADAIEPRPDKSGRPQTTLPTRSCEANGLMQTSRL

[2] = target: Somatostatin receptor type 5 (Homo sapiens, UniProt P35346); test: Antagonist activity at human SSTR5 expressed in CHO cells assessed as inhibition of SST14-induced forskolin-stimulated intracellular cAMP level incubated for 15 mins followed by forskolin stimulation for 30 mins by HTRF assay; assay type: functional, cell-based
Mus musculus [3] = test: Toxicity in HFD-fed C57BL/6J mouse assessed as induction of hypoglycemia at 100 mg/kg, po after 1 hr; assay type: organism-based; conditions: in vivo
[4] = Intrinsic clearance in human liver microsomes at 1 uM after 15 to 30 mins in presence of NADPH by LC/MS/MS analysis; assay type: ADME, microsome; conditions: read-out: CLH
Method in brief: (§1)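 Liver microsomes at 0.2 mg/mL protein in 50 mM potassium phosphate buffer pH 7.4 with compound at 1 µM. Reaction started with an NADPH-generating system (5 mM MgCl2, 5 mM glucose-6-phosphate, 0.5 mM β-NADP+, 1.5 U/mL G6PDH). Stopped with acetonitrile at 15 and 30 min; analysed by LC/MS/MS. Metabolic velocity taken from the slope of concentration versus time.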

[5] = Oral bioavailability in ICR mouse at 1 mg/kg administered as cassette dose by LC/MS/MS analysis; assay type: ADME, organism-based; conditions: in vivo
Method in brief: (§2)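 Non-fasted male ICR mice, 8 weeks old, n = 3, dosed by cassette: 0.1 mg/kg iv, or 1 mg/kg po as a suspension in 0.5% methylcellulose. Plasma deproteinized with acetonitrile and measured by LC/MS/MS. AUC taken over 0–8 h.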

[6] = target: Somatostatin receptor type 2 (Homo sapiens) (UniProt P30874); test: Inhibition of human SSTR2 at 10 uM by radioligand binding assay relative to control
[7] = target: Somatostatin receptor type 4 (Homo sapiens) (UniProt P31391); test: Inhibition of human SSTR4 at 10 uM by radioligand binding assay relative to control
[8] = target: Somatostatin receptor type 3 (Homo sapiens) (UniProt P32745); test: Inhibition of human SSTR3 at 10 uM by radioligand binding assay relative to control
Mus musculus [9] = test: Antidiabetic activity in HFD-fed SSTR5 knockout C57BL/6J mouse assessed as decrease in blood glucose level administered po pretreated for 1 hr followed by glucose challenge after 1 hr of compound dosing measured up to 120 mins post glucose challenge by OGTT; assay type: functional, organism-based
[10] = Total clearance in ICR mouse at 0.1 mg/kg, iv administered as cassette dose by LC/MS/MS analysis; assay type: ADME, organism-based; conditions: in vivo; method in brief: as §2
Mus musculus [11] = test: Antidiabetic activity in HFD-fed C57BL/6J mouse assessed as decrease in blood glucose level at 100 mg/kg, po pretreated for 1 hr followed by glucose challenge after 1 hr of compound dosing measured up to 120 mins post glucose challenge by OGTT; assay type: functional, organism-based
Method in brief: (§3)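 Male C57BL/6J mice on high-fat diet for ten days. Fasted from morning and grouped by weight and blood glucose at 4 h. Vehicle (0.5% methylcellulose) or compound given orally at 5.5 h; oral glucose 5 g/kg given 1 h later.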

Mus musculus [12] = test: Antidiabetic activity in HFD-fed C57BL/6J mouse assessed as decrease in blood glucose level administered po pretreated for 1 hr followed by glucose challenge after 1 hr of compound dosing measured up to 120 mins post glucose challenge by OGTT; assay type: functional, organism-based
Method in brief: (§4)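 Male C57BL/6J mice on high-fat diet for ten days. Fasted overnight and grouped by weight and blood glucose at 12.5 h. Compound given orally at 1, 3, 10 or 30 mg/kg in 0.5% methylcellulose at 15 h; oral glucose 5 g/kg at 16 h.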

[13] = Tmax in ICR mouse at 1 mg/kg, po administered as cassette dose by LC/MS/MS analysis; assay type: ADME, organism-based; conditions: in vivo; method in brief: as §2
[14] = Intrinsic clearance in mouse liver microsomes at 1 uM after 15 to 30 mins in presence of NADPH by LC/MS/MS analysis; assay type: ADME, microsome; conditions: read-out: CLH; method in brief: as §1
Mus musculus [15] = test: Antidiabetic activity in HFD-fed C57BL/6J mouse assessed as increase in insulin secretion at 100 mg/kg, po pretreated for 1 hr followed by glucose challenge after 1 hr of compound dosing measured up to 120 mins post glucose challenge by OGTT
Mus musculus [16] = test: Antidiabetic activity in HFD-fed C57BL/6J mouse assessed as decrease in blood glucose AUC at 100 mg/kg, po pretreated for 1 hr followed by glucose challenge after 1 hr of compound dosing measured up to 120 mins post glucose challenge by OGTT; assay type: functional, organism-based; method in brief: as §3
[17] = AUC (0 to 8 hrs) in ICR mouse at 1 mg/kg, po administered as cassette dose by LC/MS/MS analysis; assay type: ADME, organism-based; design: dose 1 mg/kg, time < 8 hr, route oral; conditions: in vivo; method in brief: as §2
[18] = Volume of distribution at steady state in ICR mouse at 0.1 mg/kg, iv administered as cassette dose by LC/MS/MS analysis; assay type: ADME, organism-based; conditions: in vivo, read-out: Vdss; method in brief: as §2
hERG (KCNH2) = hERG (KCNH2) (Homo sapiens, UniProt Q12809); test: Inhibition of human ERG expressed in CHO cells assessed as decrease in peak tail current at 30 uM after 5 mins at -80 mV holding potential by patch clamp assay relative to control; assay type: cell-based; conditions: CHO cells expressing human ERG
Method in brief: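 hERG-expressing CHO cells grown at 32 °C in Ham's F-12 with 10% FBS and Geneticin. Population patch clamp, perforated with 100 µg/mL amphotericin B. PBS with Ca/Mg outside; 140 mM KCl, 2 mM MgCl2, 1 mM EGTA, 20 mM HEPES pH 7.3 inside. Holding -80 mV, step to 40 mV for 2 s, then -50 mV for 2 s. Peak tail current compared before and after 5 min with compound at 30 µM, n = 4.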

[19] = target: Somatostatin receptor type 1 (Homo sapiens) (UniProt P30872); test: Inhibition of human SSTR1 at 10 uM by radioligand binding assay relative to control
[20] = Solubility of the compound in aqueous buffer solution at pH 6.8 after 18 hrs by HPLC analysis; assay type: physicochemical
Method in brief: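 0.4 mg compound in 0.4 mL aqueous buffer, pH 6.8 (Japanese Pharmacopoeia second disintegration fluid). Shaken at 500 rpm at 37 °C for 18 h, then filtered; dissolved concentration measured by HPLC.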

[21] = Cmax in ICR mouse at 1 mg/kg, po administered as cassette dose by LC/MS/MS analysis; assay type: ADME, organism-based; design: dose 1 mg/kg, route oral; conditions: in vivo; method in brief: as §2
[22] = 1-octanol/aqueous buffer solution partition coefficient, log D of the compound at pH 7.4 by UV-vis/HPLC method; assay type: physicochemical
Method in brief: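 Octanol/buffer partition coefficient at pH 7.4, estimated chromatographically by HPLC with UV–vis detection, using conditions adapted from a published method.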

Mus musculus [23] = test: Antidiabetic activity in HFD-fed C57BL/6J mouse assessed as decrease in blood glucose level at 30 mg/kg, po pretreated for 1 hr followed by glucose challenge by OGTT; assay type: functional, organism-based; method in brief: as §4
Mus musculus [24] = test: Antidiabetic activity in HFD-fed C57BL/6J mouse assessed as decrease in blood glucose AUC at 30 mg/kg, po pretreated for 1 hr followed by glucose challenge after 1 hr of compound dosing measured up to 120 mins post glucose challenge by OGTT; assay type: functional, organism-based; method in brief: as §4
Mus musculus [25] = test: Antidiabetic activity in HFD-fed C57BL/6J mouse assessed as increase in insulin secretion at 30 mg/kg, po pretreated for 1 hr followed by glucose challenge by OGTT; assay type: functional, organism-based

Chain of hERG (KCNH2) (Q12809 whole entry): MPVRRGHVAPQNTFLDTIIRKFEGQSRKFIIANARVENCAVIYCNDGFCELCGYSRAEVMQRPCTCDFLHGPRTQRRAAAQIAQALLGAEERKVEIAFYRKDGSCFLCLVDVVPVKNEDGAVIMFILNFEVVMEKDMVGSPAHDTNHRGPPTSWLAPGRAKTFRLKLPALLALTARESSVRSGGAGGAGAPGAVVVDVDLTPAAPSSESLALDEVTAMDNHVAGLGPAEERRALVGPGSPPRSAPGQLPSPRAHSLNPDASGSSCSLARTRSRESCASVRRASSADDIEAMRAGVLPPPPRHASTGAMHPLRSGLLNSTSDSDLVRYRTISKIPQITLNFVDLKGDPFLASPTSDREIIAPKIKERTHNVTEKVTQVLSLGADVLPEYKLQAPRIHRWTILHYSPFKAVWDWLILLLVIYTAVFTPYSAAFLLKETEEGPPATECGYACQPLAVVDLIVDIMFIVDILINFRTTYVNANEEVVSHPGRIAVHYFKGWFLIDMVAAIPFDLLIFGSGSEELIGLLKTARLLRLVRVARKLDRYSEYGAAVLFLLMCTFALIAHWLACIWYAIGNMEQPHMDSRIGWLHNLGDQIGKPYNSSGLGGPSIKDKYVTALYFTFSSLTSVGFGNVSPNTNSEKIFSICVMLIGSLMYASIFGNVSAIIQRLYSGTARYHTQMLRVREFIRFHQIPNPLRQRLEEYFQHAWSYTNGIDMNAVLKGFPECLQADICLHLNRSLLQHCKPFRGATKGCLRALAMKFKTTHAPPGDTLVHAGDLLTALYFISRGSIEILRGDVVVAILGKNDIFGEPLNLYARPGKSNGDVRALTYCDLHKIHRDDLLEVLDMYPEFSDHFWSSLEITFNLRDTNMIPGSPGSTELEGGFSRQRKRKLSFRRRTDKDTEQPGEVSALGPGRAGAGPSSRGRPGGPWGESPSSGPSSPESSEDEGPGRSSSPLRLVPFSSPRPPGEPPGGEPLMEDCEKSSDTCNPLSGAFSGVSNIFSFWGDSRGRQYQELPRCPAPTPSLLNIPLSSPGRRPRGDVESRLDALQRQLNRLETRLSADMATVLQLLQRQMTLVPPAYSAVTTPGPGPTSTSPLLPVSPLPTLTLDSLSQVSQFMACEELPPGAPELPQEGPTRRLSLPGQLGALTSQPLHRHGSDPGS
Chain of Somatostatin receptor type 5 (Homo sapiens, UniProt P35346) (P35346 whole entry): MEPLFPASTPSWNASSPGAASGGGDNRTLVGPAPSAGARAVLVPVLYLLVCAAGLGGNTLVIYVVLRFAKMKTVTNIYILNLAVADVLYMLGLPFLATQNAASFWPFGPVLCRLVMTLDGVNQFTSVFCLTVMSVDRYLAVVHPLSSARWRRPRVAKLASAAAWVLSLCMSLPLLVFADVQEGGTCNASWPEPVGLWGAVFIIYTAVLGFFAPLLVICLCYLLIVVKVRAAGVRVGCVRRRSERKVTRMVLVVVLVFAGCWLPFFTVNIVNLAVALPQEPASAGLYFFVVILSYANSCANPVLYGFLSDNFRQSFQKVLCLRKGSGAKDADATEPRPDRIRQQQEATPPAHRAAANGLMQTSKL
Chain of Somatostatin receptor type 3 (Homo sapiens) (P32745 whole entry): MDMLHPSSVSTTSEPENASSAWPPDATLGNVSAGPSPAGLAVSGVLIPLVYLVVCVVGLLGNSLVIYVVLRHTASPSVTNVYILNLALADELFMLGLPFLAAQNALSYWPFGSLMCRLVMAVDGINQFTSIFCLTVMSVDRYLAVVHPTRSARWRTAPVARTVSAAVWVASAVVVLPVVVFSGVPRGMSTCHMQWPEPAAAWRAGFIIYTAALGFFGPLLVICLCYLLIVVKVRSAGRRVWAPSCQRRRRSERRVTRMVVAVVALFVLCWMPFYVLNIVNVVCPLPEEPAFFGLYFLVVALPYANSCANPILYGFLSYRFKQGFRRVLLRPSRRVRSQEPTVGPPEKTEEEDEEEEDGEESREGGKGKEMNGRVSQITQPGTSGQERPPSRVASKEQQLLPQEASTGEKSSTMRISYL
Chain of Somatostatin receptor type 2 (Homo sapiens) (P30874 whole entry): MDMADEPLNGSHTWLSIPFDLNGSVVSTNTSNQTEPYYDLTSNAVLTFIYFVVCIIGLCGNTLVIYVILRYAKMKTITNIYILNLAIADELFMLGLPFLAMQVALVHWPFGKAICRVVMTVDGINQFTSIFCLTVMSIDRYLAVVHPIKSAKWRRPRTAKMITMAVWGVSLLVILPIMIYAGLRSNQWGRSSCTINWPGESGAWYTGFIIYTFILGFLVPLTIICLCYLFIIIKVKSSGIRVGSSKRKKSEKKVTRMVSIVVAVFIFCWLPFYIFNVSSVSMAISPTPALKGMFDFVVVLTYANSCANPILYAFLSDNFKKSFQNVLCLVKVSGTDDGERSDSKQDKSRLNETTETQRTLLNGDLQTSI
Chain of Somatostatin receptor type 1 (Homo sapiens) (P30872 whole entry): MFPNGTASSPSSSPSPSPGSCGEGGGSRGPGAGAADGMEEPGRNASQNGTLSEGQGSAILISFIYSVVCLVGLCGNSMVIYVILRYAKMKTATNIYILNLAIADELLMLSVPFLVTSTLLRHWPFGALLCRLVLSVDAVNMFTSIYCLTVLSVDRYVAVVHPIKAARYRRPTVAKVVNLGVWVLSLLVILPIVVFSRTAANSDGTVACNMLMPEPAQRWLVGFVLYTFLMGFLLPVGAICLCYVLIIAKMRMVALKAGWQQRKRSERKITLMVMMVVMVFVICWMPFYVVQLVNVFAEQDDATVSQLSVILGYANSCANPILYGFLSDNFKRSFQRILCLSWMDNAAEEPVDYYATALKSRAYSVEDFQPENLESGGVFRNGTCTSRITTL
Chain of Somatostatin receptor type 4 (Homo sapiens) (P31391 whole entry): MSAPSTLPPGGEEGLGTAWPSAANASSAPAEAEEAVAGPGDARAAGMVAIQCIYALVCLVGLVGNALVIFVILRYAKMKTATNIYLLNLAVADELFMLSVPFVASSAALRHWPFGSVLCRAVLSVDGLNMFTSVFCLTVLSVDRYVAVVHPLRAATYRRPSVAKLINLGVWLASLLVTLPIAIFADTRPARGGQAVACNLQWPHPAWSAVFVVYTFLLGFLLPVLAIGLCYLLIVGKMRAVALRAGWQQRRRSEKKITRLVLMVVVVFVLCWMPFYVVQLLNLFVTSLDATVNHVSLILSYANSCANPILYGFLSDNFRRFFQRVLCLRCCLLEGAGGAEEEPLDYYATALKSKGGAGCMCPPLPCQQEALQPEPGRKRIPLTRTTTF

Compound | IC50 [1] [nM] | IC50 [2] [nM] | inhibition at 5 min, 30 µM (hERG (KCNH2)) [%] | logD [22] | other results
CCOc1cc(CN2CC3(CC(c4ccc(CO)cc4)=NO3)C2)cc(OCC)c1-c1ccc(F)cc1 | 430 | 1000 | – | – | –
CCOc1cc(CN2CC3(CC(c4ccccc4)=NO3)C2)cc(OCC)c1-c1ccc(F)cc1 | 980 | 2800 | – | – | –
CCOc1cc(CN2CC3(CC(c4cccc(C(=O)O)c4)=NO3)C2)cc(OCC)c1-c1ccc(F)cc1 | 260 | 550 | – | – | –
CCOc1cc(CN2CC3(CC(N4CCC(C(=O)O)CC4)=NO3)C2)cc(OCC)c1-c1ccc(F)cc1 | – | – | 5.6 | – | Activity (Mus musculus [3]): Non-Toxic; microsomal CLint at 1 µM [4]: < 10 µL/min/mg; bioavailability [5]: 58%; inhibition [6]: 8%; inhibition [7]: 10%; inhibition [8]: 14%; Activity (Mus musculus [9]): inactive; clearance [10]: 29.3 mL/min/kg; Activity (Mus musculus [11]): Active; Activity (Mus musculus [12]): Dose-dependent effect; Tmax [13]: 2 h; microsomal CLint at 1 µM [14]: 19 µL/min/mg; Activity (Mus musculus [15]): Active; Activity (Mus musculus [16]): Active; AUC(0-t) at 8 h [17]: 332 ng·h/mL; Vd [18]: 3.05 L/kg; inhibition [19]: 11%; solubility at 18 h [20]: 260 µg/mL (≈ 508 µM); Cmax [21]: 74.8 ng/mL
CCOc1cc(CN2CC3(CC(N4CC(C(=O)O)C4)=NO3)C2)cc(OCC)c1-c1ccc(F)cc1 | 120 | 200 | 8.1 | 2.9 | –
CCOc1cc(CN2CC3(CC(N4CCC(C(=O)O)C4)=NO3)C2)cc(OCC)c1-c1ccc(F)cc1 (stereo not drawn) | 48 | 190 | 17 | 2.9 | –
CCOc1cc(CN2CC3(CC([C@H]4CC[C@@H](C(=O)O)CC4)=NO3)C2)cc(OCC)c1-c1ccc(F)cc1 | 210 | 130 | 33 | 3.3 | –
CCOc1cc(C(C)N2CC3(CC(c4ccc(C(=O)O)cc4)=NO3)C2)cc(OCC)c1-c1ccc(F)cc1 (stereo not drawn) | 2000 | 95 | 14 | 3.6 | –
CCOc1cc(CN2CC3(CC(c4ccc(C(=O)O)cc4Cl)=NO3)C2)cc(OCC)c1-c1ccc(F)cc1 | 31 | 46 | 40 | 3.5 | –
CCOc1cc(C(=O)N2CC3(CC(c4ccc(C(=O)O)cc4)=NO3)C2)cc(OCC)c1-c1ccc(F)cc1 | > 10000 | > 10000 | 7.9 | 2.8 | –
CCOc1cc(CN2CC3(CC(c4ccc(C(=O)O)cn4)=NO3)C2)cc(OCC)c1-c1ccc(F)cc1 | 20 | 61 | – | – | –
CCOc1cc(CN2CC3(CC(c4ccc(C(=O)O)cc4C)=NO3)C2)cc(OCC)c1-c1ccc(F)cc1 | 21 | 140 | 18 | 3.5 | –
Cn1c(=O)cc(N2CCC[C@@H](N)C2)n(Cc2ccccc2C#N)c1=O | – | – | – | – | Activity (Mus musculus [23]): Active; Activity (Mus musculus [24]): Active; Activity (Mus musculus [25]): Active
CCOc1cc(CN2CC3(CC(CCC(=O)O)=NO3)C2)cc(OCC)c1-c1ccc(F)cc1 | 220 | 3200 | – | – | –
CCOc1cc(CN2CC3(CC(c4ccccc4C(=O)O)=NO3)C2)cc(OCC)c1-c1ccc(F)cc1 | > 10000 | > 10000 | 4.5 | 3.1 | –
CCOc1cc(CN2CC3(CC(c4ccc(C(N)=O)cc4)=NO3)C2)cc(OCC)c1-c1ccc(F)cc1 | 150 | 150 | – | – | –
CCOc1cc(CN2CC3(CC(c4ccc(CC(=O)O)cc4)=NO3)C2)cc(OCC)c1-c1ccc(F)cc1 | 74 | 220 | – | – | –
CCOc1cc(CN2CC3(CC(c4ccc(C(=O)O)cc4)=NO3)C2)cc(OCC)c1-c1ccc(F)cc1 | 33 | 9 | 65 | 3.3 | solubility at 18 h [20]: 1.3 µg/mL (≈ 2.58 µM)
CCOc1cc(CN2CC3(CC([C@H]4CC[C@H](C(=O)O)CC4)=NO3)C2)cc(OCC)c1-c1ccc(F)cc1 | 38 | 30 | 15 | 3.2 | –
